Calls of active or inactive are those of the source. A value given as a limit tells only on which side of the number the result lay.

In one data set the target is T1, Salicyl-AMP ligase / salicyl-S-ArCP synthetase (Mycobacterium tuberculosis, UniProt P71716).
T1 sequence (P71716 whole entry): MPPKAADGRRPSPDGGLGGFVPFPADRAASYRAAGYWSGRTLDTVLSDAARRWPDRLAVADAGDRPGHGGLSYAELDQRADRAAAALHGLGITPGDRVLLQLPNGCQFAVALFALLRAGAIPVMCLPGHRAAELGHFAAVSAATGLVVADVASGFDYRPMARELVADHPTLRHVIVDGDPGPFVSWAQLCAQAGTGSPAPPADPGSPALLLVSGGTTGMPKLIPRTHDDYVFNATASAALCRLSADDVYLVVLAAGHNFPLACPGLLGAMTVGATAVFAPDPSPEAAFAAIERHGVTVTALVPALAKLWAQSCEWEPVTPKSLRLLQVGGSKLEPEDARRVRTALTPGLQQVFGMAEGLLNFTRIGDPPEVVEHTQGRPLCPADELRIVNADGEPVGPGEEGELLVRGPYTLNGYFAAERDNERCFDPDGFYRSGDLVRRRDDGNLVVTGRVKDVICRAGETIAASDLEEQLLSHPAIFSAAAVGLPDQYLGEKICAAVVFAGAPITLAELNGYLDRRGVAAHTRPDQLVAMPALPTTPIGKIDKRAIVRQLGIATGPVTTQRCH
As to the kind of experiment: Inhibition of Mycobacterium tuberculosis recombinant salicylate ligase MbtA expressed in Escherichia coli using salicylic acid as substrate after 20 mins by [32P]PPi-ATP exchange based scintillation counting analysis. The note with it: read-out: Ki(app). In short, it runs like this:
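Recombinant MbtA (7 nM) in a [32P]PPi-ATP exchange assay under initial-velocity conditions at pH 8.0. Substrates were 10 mM ATP, 250 μM salicylic acid and 1 mM PPi. Concentration–response data were fitted to the Morrison tight-binding equation to give apparent Ki.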
As to `Nc1ncnc2c1ncn2[C@@H]1O[C@H](CNS(=O)(=O)c2noc3ccccc3c2=O)[C@@H](O)[C@H]1O`, the Ki was more than 50 µM.

For the compound `Nc1ncnc2c1ncn2[C@@H]1O[C@H](CNS(=O)(=O)c2n[nH]c3cc(F)c(F)cc3c2=O)[C@@H](O)[C@H]1O`, the Ki amounted to 0.014 µM.

For the compound `Nc1ncnc2c1ncn2[C@@H]1O[C@H](CNS(=O)(=O)c2c[nH]c3ccccc3c2=O)[C@@H](O)[C@H]1O`, the Ki amounted to 0.12 µM.

The next data set relates to Mycobacterium tuberculosis. As to the kind of experiment: Antimycobacterial activity against Mycobacterium tuberculosis H37Rv in glycerol alanine salts medium without ferric ammonium citrate at pH 6.6 after 10 to 14 days by broth microdilution method. Type of data set: functional.
Settings: not given
In short, it runs like this: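 M. tuberculosis H37Rv grown in glycerol-alanine-salts medium at pH 6.6, with no ferric ammonium citrate or other added iron. MIC taken as the concentration inhibiting 99% of growth.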
In general terms: Broth dilution looks for growth in wells or tubes with falling amounts of substance.
For orientation: MIC99 means the lowest concentration that inhibits either 99% of growth or 99% of the strains tested, depending on the study. `Nc1ncnc2c1ncn2[C@@H]1O[C@H](CNS(=O)(=O)c2noc3ccccc3c2=O)[C@@H](O)[C@H]1O`: the MIC99 was more than 50 µM.

For `Nc1ncnc2c1ncn2[C@@H]1O[C@H](CNS(=O)(=O)c2n[nH]c3cc(F)c(F)cc3c2=O)[C@@H](O)[C@H]1O`, the MIC99 came to 3.1 µM.

Take `Nc1ncnc2c1ncn2[C@@H]1O[C@H](CNS(=O)(=O)c2c[nH]c3ccccc3c2=O)[C@@H](O)[C@H]1O`: the MIC99 is more than 50 µM.

Test system in another data set: not listed separately
In words: Cytotoxicity against human HepG2 cells assessed as reduction in cell viability. The class given is cell-based.
Settings: not given
The method, boiled down: (§1)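 Viability of mammalian Vero and HepG2 cell lines tested up to a highest concentration of 200 μM.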
For orientation: CC50 means the concentration giving 50% cytotoxicity. As for `Nc1ncnc2c1ncn2[C@@H]1O[C@H](CNS(=O)(=O)c2noc3ccccc3c2=O)[C@@H](O)[C@H]1O`, the CC50 was more than 200 µM.

In the case of `Nc1ncnc2c1ncn2[C@@H]1O[C@H](CNS(=O)(=O)c2n[nH]c3cc(F)c(F)cc3c2=O)[C@@H](O)[C@H]1O`, the CC50 was more than 200 µM.

As to `Nc1ncnc2c1ncn2[C@@H]1O[C@H](CNS(=O)(=O)c2c[nH]c3ccccc3c2=O)[C@@H](O)[C@H]1O`, the CC50 is more than 200 µM.

Test system in the next data set: not listed separately
As to the kind of experiment: Cytotoxicity against African green monkey Vero cells assessed as reduction in cell viability. As to conditions: chlorocebus sabaeus. Type of data set: cell-based. The method, boiled down: as §1
Take `Nc1ncnc2c1ncn2[C@@H]1O[C@H](CNS(=O)(=O)c2noc3ccccc3c2=O)[C@@H](O)[C@H]1O`: the CC50 is more than 200 µM.

For `Nc1ncnc2c1ncn2[C@@H]1O[C@H](CNS(=O)(=O)c2n[nH]c3cc(F)c(F)cc3c2=O)[C@@H](O)[C@H]1O`, the CC50 was more than 200 µM.

Consider `Nc1ncnc2c1ncn2[C@@H]1O[C@H](CNS(=O)(=O)c2c[nH]c3ccccc3c2=O)[C@@H](O)[C@H]1O`, for which the half-maximal cytotoxic concentration (CC50) was more than 200 µM.

For a further data set, the system named is Mycobacterium tuberculosis. As to the kind of experiment: Antimycobacterial activity against Mycobacterium tuberculosis H37Rv in glycerol alanine salts medium without ferric ammonium citrate at pH 6.6 after 10 to 14 days in presence of 0.2 to 3.1 uM salicylate by broth microdilution method. The class given is functional, organism-based.
Settings: not given
The method, boiled down: (§2)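 MIC against M. tuberculosis in iron-deficient GAST medium supplemented with salicylate at 0, 0.2, 0.78, 3.1 or 12.5 μM. Salicylate was added to the growth medium to test antagonism of whole-cell activity.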
As to `Nc1ncnc2c1ncn2[C@@H]1O[C@H](CNS(=O)(=O)c2n[nH]c3cc(F)c(F)cc3c2=O)[C@@H](O)[C@H]1O`, the outcome was inactive.

In a further data set the test system is Mycobacterium tuberculosis. As to the kind of experiment: Antimycobacterial activity against Mycobacterium tuberculosis H37Rv in glycerol alanine salts medium without ferric ammonium citrate at pH 6.6 after 10 to 14 days in presence of 12.5 uM salicylate by broth microdilution method. The class given is functional.
Settings: not given
In short, it runs like this:
as §2
For orientation: MIC means the smallest concentration in the dilution series that meets the test's criterion for growth inhibition. For the compound `Nc1ncnc2c1ncn2[C@@H]1O[C@H](CNS(=O)(=O)c2n[nH]c3cc(F)c(F)cc3c2=O)[C@@H](O)[C@H]1O`, the MIC is not below 50 µM.
